{
  "source": "ChEMBL document CHEMBL4316592",
  "about": "“Synthesis of new derivatives of boehmeriasin A and their biological evaluation in liver cancer” (Eur J Med Chem, 2019)",
  "key": {"[1]": {"system": "Huh-7", "experiment": "Cell cycle arrest in human HuH7 cells assessed as accumulation of cells at S phase at 1 uM after 72 hrs by propidium iodide staining-based flow cytometric analysis (reference value: 15.5%)", "format": "functional"}, "[2]": {"system": "Huh-7", "experiment": "Cell cycle arrest in human HuH7 cells assessed as accumulation of cells at G1 phase at 1 uM after 24 hrs by propidium iodide staining-based flow cytometric analysis (reference value: 41.7%)", "format": "functional"}, "[3]": {"system": "Mahlavu", "experiment": "Induction of apoptosis in human Mahlavu cells assessed as late apoptotic cells at 1 uM after 48 hrs by Annexin V-FITC/propidium iodide staining-based flow cytometric analysis (reference value: 1.45%)", "format": "functional"}, "[4]": {"system": "Huh-7", "experiment": "Induction of apoptosis in human HuH7 cells assessed as increase in cytochrome C levels at 1 uM by Hoechst staining-based assay", "format": "functional, cell-based"}, "[5]": {"system": "SNU-475", "experiment": "Cytotoxicity against human SNU475 cells after 72 hrs by SRB assay", "format": "functional, cell-based", "conditions": "Homo sapiens, SNU-475, 72 h; read-out: IC50", "summary_of_the_method": "(§1)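 SRB assay. Cells plated per well (HCT116 3000; Huh7, Hep3B, HepG2, MCF-7 2000; Mahlavu, FOCUS, SNU475 1000) and grown 24 h. Compounds came from 20 mM DMSO stocks and were tested in triplicate, 40 to 2,5 (or 2,5 to 0,03) per printed range, for 72 h. Cells fixed in 10% TCA, stained with 0.4% SRB, dye dissolved in 10 mM Tris, A515 read. IC50 derived after DMSO normalization.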"}, "[6]": {"system": "Huh-7", "experiment": "Cell cycle arrest in human HuH7 cells assessed as accumulation of cells at subG1 phase at 1 uM after 24 hrs by propidium iodide staining-based flow cytometric analysis (reference value: 6.8%)", "format": "functional"}, "[7]": {"system": "Huh-7", "experiment": "Cell cycle arrest in human HuH7 cells assessed as accumulation of cells at subG1 phase at 1 uM after 48 hrs by propidium iodide staining-based flow cytometric analysis (reference value: 3.2%)", "format": "functional"}, "[8]": {"system": "Huh-7", "experiment": "Down-regulation of cyclin-B1 protein expression in human HuH7 cells at 1 uM after 24 to 72 hrs by Western blot analysis", "format": "functional, cell-based"}, "[9]": {"system": "HCT-116", "experiment": "Cytotoxicity against human HCT116 cells after 72 hrs by SRB assay", "format": "functional, cell-based", "conditions": "Homo sapiens, HCT-116, 72 h; read-out: IC50", "summary_of_the_method": "as §1"}, "[10]": {"system": "Mahlavu", "experiment": "Cell cycle arrest in human Mahlavu cells assessed as accumulation of cells at G1 phase at 1 uM after 24 hrs by propidium iodide staining-based flow cytometric analysis (reference value: 33.8%)", "format": "functional"}, "[11]": {"system": "Mahlavu", "experiment": "Down-regulation of CDK2 protein expression in human Mahlavu cells at 1 uM after 24 to 72 hrs by Western blot analysis", "format": "functional, cell-based"}, "[12]": {"system": "Mahlavu", "experiment": "Cell cycle arrest in human Mahlavu cells assessed as accumulation of cells at S phase at 1 uM after 48 hrs by propidium iodide staining-based flow cytometric analysis (reference value: 11.6%)", "format": "functional"}, "[13]": {"system": "Mahlavu", "experiment": "Cell cycle arrest in human Mahlavu cells assessed as accumulation of cells at G2/M phase at 1 uM after 24 hrs by propidium iodide staining-based flow cytometric analysis (reference value: 24.7%)", "format": "functional"}, "[14]": {"system": "Huh-7", "experiment": "Cell cycle arrest in human HuH7 cells assessed as accumulation of cells at G2/M phase at 1 uM after 24 hrs by propidium iodide staining-based flow cytometric analysis (reference value: 37.3%)", "format": "functional"}, "[15]": {"molecular_target": "T1, Mitogen-activated protein kinase kinase kinase 5 (Homo sapiens) (UniProt Q99683)", "T1 sequence (whole entry)": "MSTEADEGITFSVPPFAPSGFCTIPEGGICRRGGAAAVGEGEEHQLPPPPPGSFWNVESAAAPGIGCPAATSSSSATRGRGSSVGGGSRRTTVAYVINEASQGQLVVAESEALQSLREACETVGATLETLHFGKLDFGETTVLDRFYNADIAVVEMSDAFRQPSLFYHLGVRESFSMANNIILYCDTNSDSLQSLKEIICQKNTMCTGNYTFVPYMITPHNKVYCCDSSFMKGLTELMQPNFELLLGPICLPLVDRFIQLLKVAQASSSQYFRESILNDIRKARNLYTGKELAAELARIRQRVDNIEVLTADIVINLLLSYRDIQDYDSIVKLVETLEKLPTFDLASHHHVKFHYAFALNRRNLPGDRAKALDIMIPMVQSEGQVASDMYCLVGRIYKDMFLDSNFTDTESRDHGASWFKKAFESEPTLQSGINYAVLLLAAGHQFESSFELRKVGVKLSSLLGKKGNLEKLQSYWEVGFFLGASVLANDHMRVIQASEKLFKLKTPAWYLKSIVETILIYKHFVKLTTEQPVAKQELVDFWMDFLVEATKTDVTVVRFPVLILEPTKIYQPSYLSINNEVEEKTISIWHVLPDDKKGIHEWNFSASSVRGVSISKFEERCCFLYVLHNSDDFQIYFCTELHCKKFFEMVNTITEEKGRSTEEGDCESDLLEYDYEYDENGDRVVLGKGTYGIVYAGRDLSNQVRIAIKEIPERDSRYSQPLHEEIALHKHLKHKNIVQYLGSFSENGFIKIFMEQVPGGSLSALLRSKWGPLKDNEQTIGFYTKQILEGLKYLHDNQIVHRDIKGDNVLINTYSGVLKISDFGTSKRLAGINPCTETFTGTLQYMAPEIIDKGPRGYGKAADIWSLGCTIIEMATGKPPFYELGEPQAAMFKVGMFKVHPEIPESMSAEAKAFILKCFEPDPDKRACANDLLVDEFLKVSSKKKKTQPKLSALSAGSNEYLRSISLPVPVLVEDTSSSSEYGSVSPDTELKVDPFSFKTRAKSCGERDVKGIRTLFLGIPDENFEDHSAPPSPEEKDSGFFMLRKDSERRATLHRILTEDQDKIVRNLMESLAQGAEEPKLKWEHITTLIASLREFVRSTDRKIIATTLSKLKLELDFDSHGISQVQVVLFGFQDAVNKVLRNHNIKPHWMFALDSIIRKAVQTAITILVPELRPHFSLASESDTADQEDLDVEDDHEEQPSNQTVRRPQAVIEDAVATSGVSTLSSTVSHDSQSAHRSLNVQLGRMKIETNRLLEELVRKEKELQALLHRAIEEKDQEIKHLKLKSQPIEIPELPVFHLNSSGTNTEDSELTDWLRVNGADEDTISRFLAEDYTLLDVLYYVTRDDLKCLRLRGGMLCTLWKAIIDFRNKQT", "experiment": "Inhibition of ASK1 Ser-966 phosphorylation in human Mahlavu cells at 1 uM after 24 to 72 hrs by Western blot analysis", "format": "cell-based"}, "[16]": {"system": "Huh-7", "experiment": "Induction of apoptosis in human HuH7 cells assessed as late apoptotic cells at 1 uM after 72 hrs by Annexin V-FITC/propidium iodide staining-based flow cytometric analysis (reference value: 2.34%)", "format": "functional"}, "[17]": {"system": "Mahlavu", "experiment": "Cytotoxicity against human Mahlavu cells after 48 hrs by RTCA analysis", "format": "functional, cell-based", "summary_of_the_method": "(§2)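 xCELLigence impedance real-time growth assay. Huh7 (2000) or Mahlavu (1000) cells plated, treated after 24 h at log phase with a 2-fold dilution series (4 steps) from a top concentration of 1. Cell index recorded every 10 min for 24 h, then every 30 min. Growth inhibition normalized to DMSO; IC50 taken at 24, 48, 72 h.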"}, "[18]": {"system": "Mahlavu", "experiment": "Cytotoxicity against human Mahlavu cells after 72 hrs by RTCA analysis", "format": "functional, cell-based", "summary_of_the_method": "as §2"}},
  "note": "Calls of active or inactive are those of the source. The rule behind the calls is not given here.",
  "data": [
    {"smiles": "COc1ccc2c3c(c4cc(OC)c(OC)cc4c2c1)CN1CCCC[C@@H]1C3", "values": [
      {"measurement": "Activity", "setting": "[1]", "result": 8.7, "unit": "%"},
      {"measurement": "Activity", "setting": "[2]", "result": 43.1, "unit": "%"},
      {"measurement": "Activity", "setting": "[3]", "result": 7.07, "unit": "%"},
      {"measurement": "Activity", "setting": "[4]", "result": "Active"},
      {"measurement": "IC50", "setting": "[5]", "result": 14, "unit": "nM"},
      {"measurement": "Activity", "setting": "[6]", "result": 13.6, "unit": "%"},
      {"measurement": "Activity", "setting": "[7]", "result": 7.5, "unit": "%"},
      {"measurement": "Activity", "setting": "[8]", "result": "Active"},
      {"measurement": "IC50", "setting": "[9]", "result": 700, "unit": "nM"},
      {"measurement": "Activity", "setting": "[10]", "result": 43.8, "unit": "%"},
      {"measurement": "Activity", "setting": "[11]", "result": "Active"},
      {"measurement": "Activity", "setting": "[12]", "result": 10.5, "unit": "%"},
      {"measurement": "Activity", "setting": "[13]", "result": 23.7, "unit": "%"},
      {"measurement": "Activity", "setting": "[14]", "result": 27.4, "unit": "%"},
      {"measurement": "inhibition", "setting": "[15]", "result": "Active"},
      {"measurement": "Activity", "setting": "[16]", "result": 16.15, "unit": "%"},
      {"measurement": "IC50", "setting": "[17]", "result": 400, "unit": "nM"},
      {"measurement": "IC50", "setting": "[18]", "result": 600, "unit": "nM"}
    ]},
    {"smiles": "COc1ccc2c3c(c4cc(OC)c(OC)cc4c2c1)CN1CCCCC1C3O", "note": "(racemic)", "values": [
      {"measurement": "Activity", "setting": "[1]", "result": 7.7, "unit": "%"},
      {"measurement": "Activity", "setting": "[2]", "result": 31.6, "unit": "%"},
      {"measurement": "Activity", "setting": "[3]", "result": 0.98, "unit": "%"},
      {"measurement": "Activity", "setting": "[4]", "result": "Active"},
      {"measurement": "IC50", "setting": "[5]", "result": 15, "unit": "nM"},
      {"measurement": "Activity", "setting": "[6]", "result": 23.1, "unit": "%"},
      {"measurement": "Activity", "setting": "[7]", "result": 25.4, "unit": "%"},
      {"measurement": "Activity", "setting": "[8]", "result": "Active"},
      {"measurement": "IC50", "setting": "[9]", "result": "< 1", "unit": "nM"},
      {"measurement": "Activity", "setting": "[10]", "result": 36.8, "unit": "%"},
      {"measurement": "Activity", "setting": "[11]", "result": "Active"},
      {"measurement": "Activity", "setting": "[12]", "result": 9.5, "unit": "%"},
      {"measurement": "Activity", "setting": "[13]", "result": 32.4, "unit": "%"},
      {"measurement": "Activity", "setting": "[14]", "result": 32.1, "unit": "%"},
      {"measurement": "inhibition", "setting": "[15]", "result": "Active"},
      {"measurement": "Activity", "setting": "[16]", "result": 17.97, "unit": "%"},
      {"measurement": "IC50", "setting": "[17]", "result": 4, "unit": "nM"},
      {"measurement": "IC50", "setting": "[18]", "result": 10, "unit": "nM"}
    ]}
  ]
}
